Consider 4 molecules from paper PMC12079591 (ACS Omega, 2025).

For data set [1] the following is noted: 1 h postinjection; cited from earlier work.
Another data set deals with K562/ADR. The data set can be described thus: Cell proliferation assay, multidrug-resistant K562/ADR. As to conditions: for RF (resistance factor): K562/ADR versus K562; for IC50: read-out: IC50 K562/ADR, multidrug-resistant subline, mean ± SD (n ≥ 2). Type of data set: cell-based. In outline:
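K562/ADR cells were derived from parental K562 by stepwise increases in ADR concentration. Proliferation was measured by the SRB (adherent) or MTT (suspension) method: 4000−6000 cells/well seeded overnight at 37 °C, 5% CO2, graded test compound in triplicate wells. IC50 was obtained by nonlinear regression. The resistance factor compares K562/ADR with parental K562. Results are means ± SD (n ≥ 2).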

The subject of the next data set is MDA-MB-231 cells. The data set can be described thus: Cell cycle analysis by flow cytometry. As to conditions: MDA-MB-231, 24 h treatment. It is filed as cell-based, human. In outline: (§1)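 Cells were seeded in 12-well plates overnight, then exposed to test compound for 24 h. Cells were trypsinized, washed in cold PBS and fixed overnight in 70% ethanol at −20 °C. After two PBS washes they were stained 30 min at 37 °C with 50 μg/mL propidium iodide plus 20 μg/mL RNase A. About 10,000 cells were acquired by flow cytometry. Results are means ± SD; two-tailed unpaired t test.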
In general terms: In flow cytometry, cells or beads pass a laser one at a time.

The next data set has as its system NCI-H460. Description: Cell proliferation assay. Type of data set: cell-based. Particulars: read-out: IC50 NCI-H460; lung carcinoma; mean ± SD (n ≥ 2). In outline: (§2)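 Mycoplasma-negative, STR-authenticated cells were seeded at 4000−6000/well and kept overnight at 37 °C, 5% CO2. Graded test compound concentrations or solvent control were added to triplicate wells. Adherent lines were read by SRB (OD 510 nm) and suspension lines by MTT (OD 570 nm). IC50 was obtained by nonlinear regression. Results are means ± SD (n ≥ 2).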

In data set [2] the test system is P-AKT, P-STAT3, P-STAT5, P-P38. Description: Western blot of JAK/STAT5, PI3K/AKT and p38 MAPK pathways. Type of data set: cell-based, human. As to conditions: MDA-MB-231 and PC-3 cells, 24 h, concentration-dependent. In outline: (§3)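 MDA-MB-231 and PC-3 cells were seeded in 12-well plates overnight, then exposed to a concentration gradient of test compound. Cells were lysed in SDS sample buffer, and equal protein amounts were run on SDS-PAGE and transferred to PVDF. Membranes were probed with primary antibodies, then HRP-conjugated secondary antibodies, and detected by ECL chemiluminescence.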
(Immunoblotting shows a protein as a band on a membrane.)

In the next data set the test system is PC-3. The data set can be described thus: Cell proliferation assay. Particulars: read-out: IC50 PC-3; prostate carcinoma; mean ± SD (n ≥ 2). Type of data set: cell-based, human. In outline:
as §2

The next data set has as its system NUGC-3. The data set can be described thus: Cell proliferation assay. Type of data set: cell-based. As to conditions: read-out: IC50 NUGC-3; gastric carcinoma; mean ± SD (n ≥ 2). In outline: as §2
Another data set relates to MV-4-11. Description: Cell proliferation assay. Type of data set: cell-based. Particulars: read-out: IC50 MV-4-11; acute myeloid leukemia; mean ± SD (n ≥ 2). In outline: as §2
Another data set concerns KATO III. The data set can be described thus: Cell proliferation assay. Type of data set: cell-based. As to conditions: read-out: IC50 KATO III; gastric carcinoma; mean ± SD (n ≥ 2). In outline: as §2
The subject of a further data set is MDR1. The data set can be described thus: Western blot of MDR1 in K562/ADR. It is filed as cell-based. As to conditions: 48 h, concentration-dependent. In outline: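 K562 and K562/ADR cells were seeded in 12-well plates overnight and treated with a concentration gradient of test compound for 48 h. Lysates in SDS sample buffer (equal protein) were separated by SDS-PAGE and transferred to PVDF. MDR1 was probed with primary and HRP-conjugated secondary antibodies and detected by ECL.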

A further data set concerns DOHH2. The data set can be described thus: Cell proliferation assay. It is filed as cell-based. As to conditions: read-out: IC50 DOHH2; diffuse large B cell lymphoma; mean ± SD (n ≥ 2). In short, it runs like this: as §2
For another data set, the system named is PC-3 cells. Description: Cell cycle analysis by flow cytometry. As to conditions: PC-3, 24 h treatment. Type of data set: cell-based, human. In short, it runs like this: as §1
The subject of another data set is SUDHL-4. Description: Cell proliferation assay. Type of data set: cell-based. As to conditions: read-out: IC50 SUDHL-4; diffuse large B cell lymphoma; mean ± SD (n ≥ 2). In outline: as §2
For the next data set, the system named is HPAF-II. Description: Cell proliferation assay. Type of data set: cell-based. As to conditions: read-out: IC50 HPAF-II; pancreatic carcinoma; mean ± SD (n ≥ 2). In short, it runs like this:
as §2

Another data set concerns A-431. The data set can be described thus: Cell proliferation assay. As to conditions: read-out: IC50 A-431; squamous cell carcinoma; mean ± SD (n ≥ 2). It is filed as cell-based. In outline:
as §2

For data set [3], the system named is cyclin A2, cyclin B1, and cyclin D1. Description: Western blot of cell cycle-related proteins. It is filed as cell-based, human. Particulars: MDA-MB-231 and PC-3 cells, 24 h, dose-dependent. In short, it runs like this:
as §3

The test system of the next data set is HCT116. The data set can be described thus: Cell proliferation assay. It is filed as cell-based. Particulars: read-out: IC50 HCT116; colorectal carcinoma; mean ± SD (n ≥ 2). In short, it runs like this:
as §2

For another data set, the system named is H1975. The data set can be described thus: Cell proliferation assay. Type of data set: cell-based. As to conditions: read-out: IC50 H1975; lung carcinoma; mean ± SD (n ≥ 2). In short, it runs like this: as §2
Another data set deals with K562. Description: Cell proliferation assay. Particulars: read-out: IC50 K562, mean ± SD (n ≥ 2). It is filed as cell-based. In outline: as §2
For another data set, the system named is MDA-MB-231. The data set can be described thus: Cell proliferation assay. Type of data set: cell-based, human. Particulars: read-out: IC50 MDA-MB-231; breast carcinoma; mean ± SD (n ≥ 2). In outline:
as §2

Data set [4] is described as follows: Boron biodistribution of compound 1d by ICP-mass. As to conditions: 3 h postinjection. Type of data set: in vivo, mice. In short, it runs like this: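 Mice bearing subcutaneous tumours got a single intraperitoneal injection of 2 mg test compound in saline/DMSO and were sacrificed at 3 h. Blood was taken by cardiac puncture, and major organs and tumour were harvested and weighed. Tissue was digested 2 days at room temperature in 1 mL 1:1 concentrated H2SO4/HNO3, diluted 100-fold in water and filtered (0.22 μm). Boron was measured by ICP-OES and ICP-MS as μg/g tissue.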

Where two headings read alike, the source gives them in different places.

Turning to `O=C([O-])CN(CCN(CC(=O)[O-])Cc1cc(CCC(=O)NCCCCCC(=O)NCCCC[C@H](NC(=O)N[C@@H](CCC(=O)O)C(=O)O)C(=O)O)ccc1[O-])Cc1cc(CCC(=O)O)ccc1[O-].[68Ga+3].[OH3+]` [^68Ga-PSMA11], the brain uptake in [1] is listed as 0.013 ± 0.004 % ID/g.

Consider “3-(1,2-Dicarba-closo-dodecarboranyl)-4-oxo-4H-chromen-7-yl Sulfurofluoridate [Compound 1m]”, for which the “RF (resistance factor)” value in the data set with K562/ADR was 0.67. The IC50 in the data set with K562/ADR was determined as 3.04 ± 0.0347 µM; in the data set on NCI-H460, 3.19 ± 0.18 µM; in the data set with PC-3 it was 4.99 ± 2.76 µM; with NUGC-3, 2.54 ± 0.37 µM; in the data set on MV-4-11, 5.45 ± 0.26 µM; with KATO III it was 3.55 ± 0.15 µM. In addition, the IC50 is 1.93 ± 0.12 µM in the data set on DOHH2; 4.29 ± 0.54 µM with SUDHL-4; 2.67 ± 0.55 µM in the data set with HPAF-II; 4.86 ± 0.21 µM in the data set with A-431; 2.86 ± 0.23 µM in the data set with HCT116; 5.63 ± 0.3 µM in the data set with H1975. In addition, the IC50 came out at 4.52 ± 0.8 µM with K562 (chronic myeloid leukemia), 4.52 ± 0.806 µM in the data set on K562 (parental cell line) and 5.46 ± 0.61 µM with MDA-MB-231. Also, the “effect on cell cycle distribution” value in the data set on MDA-MB-231 cells and with PC-3 cells was “caused G0/G1 cell cycle arrest” throughout. Besides, the P-P38 expression entry in data set [2] is on record as “upregulating”. For the same molecule, the “expression of P-AKT, P-STAT3, and P-STAT5” value in data set [2] is recorded as “reduced”. Also, in the data set on MDR1, the “expression of MDR1” value is recorded as “significantly inhibited”. In data set [3], the “expression of cyclin A2, cyclin B1, and cyclin D1” value is “downregulated”.

Turning to “3-(1,2-Dicarba-closo-dodecarboranyl)-5,7-dihydroxy-4H-chromen-4-one [Compound 1g]”, the IC50 with NCI-H460 is 5.93 ± 2.15 µM; in the data set with PC-3, 5.14 ± 2.93 µM; with NUGC-3, 4.79 ± 0.44 µM; with MV-4-11, 5.65 ± 0.02 µM; in the data set on KATO III, 5.02 ± 0.38 µM; in the data set with DOHH2, 5.23 ± 0.62 µM. In addition, the IC50 is 6.16 ± 0.34 µM with SUDHL-4; 4.14 ± 0.93 µM in the data set with HPAF-II; 4.84 ± 1.07 µM in the data set on A-431; 4.21 ± 0.11 µM in the data set on HCT116; 5.13 ± 1.08 µM in the data set on H1975; 7 ± 0.27 µM with K562 (chronic myeloid leukemia). The IC50 in the data set on MDA-MB-231 was determined as 5.34 ± 1.03 µM.

“3-(1,2-Dicarba-closo-dodecarboranyl)-7-hydroxy-4H-chromen-4-one [Compound 1d]”: the “RF (resistance factor)” value with K562/ADR stood at 0.93. The IC50 in the data set on K562/ADR was 4.91 ± 0.094 µM; with NCI-H460 it was 4.24 ± 0.9 µM; in the data set on PC-3, 5.24 ± 1.9 µM; in the data set with NUGC-3 it was 3.36 ± 0.02 µM; in the data set on MV-4-11, 4.25 ± 0.34 µM; with KATO III, 4.38 ± 0.04 µM. Moreover, the IC50 with DOHH2 amounted to 2.78 ± 0.26 µM; with SUDHL-4, 5.4 ± 0.48 µM; in the data set with HPAF-II, 3.56 ± 0.38 µM; in the data set on A-431 it was 4.09 ± 0.46 µM; in the data set on HCT116, 3.42 ± 0.22 µM; in the data set on H1975, 5.27 ± 0.63 µM. For the same molecule, the IC50 with K562 (chronic myeloid leukemia) turned out to be 5.29 ± 0.86 µM; in the data set with K562 (parental cell line), 5.29 ± 0.861 µM; with MDA-MB-231, 5.59 ± 1.82 µM. Also, the “brain/blood uptake ratio (boron)” value in data set [4] was found to be 0.45. For the same molecule, in data set [4] (2 mg intraperitoneal, mice), the “boron content in blood” value stood at 2.28 ± 0.99 µg/g. In data set [4] (2 mg intraperitoneal, mice), the “boron content in brain” value worked out at 1.03 ± 0.43 µg/g. Also, in [4] (2 mg intraperitoneal, mice), the “boron content in liver” value came out at 56.37 ± 4.71 µg/g. Besides, in data set [4] (2 mg intraperitoneal, mice), the “boron content in pancreas” value came to 40.74 ± 4.67 µg/g. Besides, in data set [4] (2 mg intraperitoneal, mice), the “boron content in tumor” value was 2.18 ± 1.18 µg/g. Moreover, the “effect on cell cycle distribution” value with MDA-MB-231 cells and in the data set on PC-3 cells was “caused G0/G1 cell cycle arrest” in each case. Further, the P-P38 expression result in [2] is “upregulating”. Besides, the “expression of P-AKT, P-STAT3, and P-STAT5” value in [2] was “reduced”. Further, in the data set with MDR1, the “expression of MDR1” value was “significantly inhibited”. In addition, the “expression of cyclin A2, cyclin B1, and cyclin D1” value in data set [3] is “downregulated”.
